Measurements from ChEMBL document CHEMBL3098077, “Discovery of novel antitumor dibenzocyclooctatetraene derivatives and related biphenyls as potent inhibitors of NF-κB signaling pathway” (Bioorg Med Chem, 2014).
pIC50: −log10 of the molar value. The source made the active and inactive calls. No cut-off for these calls is given here.

Assays:
[1] = (§1) Inhibition of LPS-induced NF-kappaB activation in mouse RAW264.7 cells treated 30 mins before LPS challenge measured after 6 hrs by luciferase reporter gene assay; format: cell-based
In short: (§2)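 RAW264.7 cells stably carrying an NF-κB-driven firefly luciferase reporter, seeded at 10^4 cells/well and attached overnight. Pretreated 30 min with compound, then stimulated with LPS 1 μg/mL for 6 h; cells lysed and luciferase activity measured. Compounds screened at 10 μM; those above 98% inhibition were tested at serial concentrations for IC50, alongside BAY 11-7082 as positive control.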

[2] = Cytotoxicity against human KBVIN cells by SRB assay; format: functional
In short: (§3)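 SRB growth assay; GI50 taken as molar concentration giving 50% tumor cell growth inhibition. Paclitaxel run as positive control. KBvin is a P-gp-expressing epidermoid carcinoma of the nasopharynx line.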

[3] = tested on: DU-145; test: Cytotoxicity against human DU145 cells by SRB assay; format: functional; in short: as §3
[4] = tested on: KB; test: Cytotoxicity against human KB cells by SRB assay; format: functional; in short: as §3
[5] = tested on: A549; test: Cytotoxicity against human A549 cells by SRB assay; format: functional; in short: as §3
[6] = tested on: RAW264.7; test: Antinflammatory activity in mouse RAW264.7 cells assessed as inhibition of LPS-induced nitric oxide production at 20 uM treated 30 mins before LPS challenge measured after 18 hrs by Griess assay; format: functional, cell-based
In short: (§4)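 RAW264.7 cells seeded in dishes, attached overnight, pretreated 30 min with compound (test compound at 0.6, 1.25 and 2.5 μM; reference inhibitor at 20 μM), then stimulated with LPS 1 μg/mL for 18 h. Medium collected and centrifuged; supernatant nitrite reacted with Griess reagents I and II, absorbance read at 540 nm as measure of NO.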

[7] = tested on: RAW264.7; test: Inhibition of LPS-induced NF-kappaB activation in mouse RAW264.7 cells at 20 uM treated 30 mins before LPS challenge measured after 6 hrs by luciferase reporter gene assay; format: cell-based
[8] = tested on: RAW264.7; test: Inhibition of NF-kappaB-mediated IkappaBalpha degradation in LPS-induced mouse RAW264.7 cells treated 30 mins before LPS challenge measured after 15 mins by Western blot analysis; format: cell-based
In short: (§5)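 RAW264.7 cells in dishes, attached overnight, pretreated 30 min with compound (test compound at 2.5, 5, 10 μM; reference inhibitor at 20 μM), then given LPS 1 μg/mL for 15 min. Total protein in RIPA buffer with protease/phosphatase inhibitors, used for IκB-α; nuclear extract used for p65. Western blot: SDS-PAGE, PVDF, primary antibody overnight at 4 °C, peroxidase secondary 1 h at room temperature, chemiluminescence.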

[9] = tested on: RAW264.7; test: Antinflammatory activity in mouse RAW264.7 cells assessed as inhibition of LPS-induced nitric oxide production at 2.5 uM treated 30 mins before LPS challenge measured after 18 hrs by Griess assay; format: functional, cell-based; in short: as §4
[10] = target: Transcription factor p65 (Mus musculus) (UniProt Q04207); test: Inhibition of LPS-induced NF-kappaB p65 translocation into nucleus in mouse RAW264.7 cells treated 30 mins before LPS challenge measured after 15 mins by Western blot analysis; format: cell-based; in short: as §5
[11] = tested on: RAW264.7; test: Inhibition of LPS-induced NF-kappaB activation in mouse RAW264.7 cells at 10 uM treated 30 mins before LPS challenge measured after 6 hrs by luciferase reporter gene assay; format: cell-based; in short: as §2
[12] = tested on: RAW264.7; test: as §1; format: cell-based; in short: as §2

Chain of Transcription factor p65 (Mus musculus) (Q04207 whole entry): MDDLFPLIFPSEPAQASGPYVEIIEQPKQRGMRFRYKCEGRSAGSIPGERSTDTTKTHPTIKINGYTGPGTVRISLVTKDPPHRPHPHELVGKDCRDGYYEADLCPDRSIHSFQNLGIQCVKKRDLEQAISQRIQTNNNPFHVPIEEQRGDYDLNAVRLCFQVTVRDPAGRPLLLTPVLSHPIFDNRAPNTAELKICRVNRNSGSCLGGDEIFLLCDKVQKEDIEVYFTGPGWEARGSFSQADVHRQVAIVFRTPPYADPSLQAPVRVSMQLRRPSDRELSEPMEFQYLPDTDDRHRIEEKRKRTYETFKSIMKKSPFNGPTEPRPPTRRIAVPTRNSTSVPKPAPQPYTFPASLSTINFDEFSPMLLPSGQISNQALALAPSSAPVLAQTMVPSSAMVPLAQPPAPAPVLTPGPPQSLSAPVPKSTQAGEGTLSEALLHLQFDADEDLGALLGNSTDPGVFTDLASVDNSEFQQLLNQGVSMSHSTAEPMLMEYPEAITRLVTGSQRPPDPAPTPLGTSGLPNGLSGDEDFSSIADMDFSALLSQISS

Structure (SMILES) | pIC50 [1] | GI50 [2] [µM] | GI50 [3] [µM] | GI50 [4] [µM] | GI50 [5] [µM] | further results
CCOC(=O)/C(C#N)=C/c1ccccc1-c1c(/C=C(\C#N)C(=O)OCC)cc(OC)c(OC)c1OC | 5.52 | 8.45 | 8.08 | 6.53 | 7.02 | –
CC(=O)O[C@H]1C(=O)[C@@]2(C)[C@H]([C@H](OC(=O)c3ccccc3)[C@]3(O)C[C@H](OC(=O)[C@H](O)[C@@H](NC(=O)c4ccccc4)c4ccccc4)C(C)=C1C3(C)C)[C@]1(OC(C)=O)CO[C@@H]1C[C@@H]2O [PACLITAXEL] | – | 1.8 | 0.006 | 0.008 | 0.0076 | –
CCOC(=O)/C(C#N)=C/c1ccccc1-c1c(C(=O)OC)cc(OC)c(OC)c1OC | – | > 40 | > 40 | > 40 | > 40 | –
COC(=O)c1cc(OC)c(OC)c(OC)c1-c1ccccc1C=C(C#N)C#N | – | 20.6 | 21.9 | 36.2 | 42 | –
COc1cc(C=C(C#N)C#N)c(-c2ccccc2C=C(C#N)C#N)c(OC)c1OC | – | > 40 | > 40 | > 40 | > 40 | –
COc1cc(C=C(C#N)C#N)c(-c2cc3c(cc2C=C(C#N)C#N)OCO3)c(OC)c1OC | – | > 40 | 19.7 | > 40 | > 40 | –
CCOC(=O)/C(C#N)=C/c1cc(OC)c(OC)cc1-c1c(/C=C(\C#N)C(=O)OCC)cc(OC)c(OC)c1OC | 5.43 | 15.1 | 13.1 | > 36 | 13.8 | –
COC(=O)C1=C/c2cc(OC)c(OC)cc2-c2c(cc(OC)c(OC)c2OC)/C=C\1C(=O)OC | – | > 20 | – | > 20 | > 20 | inhibition [3]: inactive
COc1cc2c(c(OC)c1OC)-c1cc3c(cc1/C=C(C(=O)O)\C(C(=O)O)=C/2)OCO3 | – | > 20 | > 20 | > 20 | > 20 | –
COc1cc(/C=C(\C)[N+](=O)[O-])c(-c2ccccc2/C=C(\C)[N+](=O)[O-])c2c1OCO2 | 6.09 | 18.7 | 19.8 | 18 | 13.9 | –
COC(=O)C1=C/c2cc3c(cc2-c2c(cc(OC)c(OC)c2OC)/C=C\1C(=O)OC)OCO3 | – | 15.4 | – | 14 | 14.5 | –
COC(=O)c1cc(OC)c(OC)c(OC)c1-c1ccccc1/C=C(\C)[N+](=O)[O-] | 5.79 | 6.17 | 6.56 | 6.95 | 6.2 | –
CCOC(=O)/C(C#N)=C/c1cc2c(cc1-c1c(/C=C(\C#N)C(=O)OCC)cc(OC)c(OC)c1OC)OCO2 | – | > 22 | > 22 | > 22 | > 22 | –

Further lines, with some results ahead:

pIC50 [1] | Structure (SMILES) | GI50 [2] [µM] | GI50 [3] [µM] | GI50 [4] [µM] | GI50 [5] [µM] | further results
6.05 | COc1cc(/C=C(\C)[N+](=O)[O-])c(-c2cc3c(cc2/C=C(\C)[N+](=O)[O-])OCO3)c(OC)c1OC | 1.27 | 1.51 | 0.72 | 0.87 | –
5.76 | COc1cc(/C=C/[N+](=O)[O-])c(-c2cc3c(cc2/C=C/[N+](=O)[O-])OCO3)c(OC)c1OC | 8.6 | 9.09 | 5.49 | 8.95 | –
5.76 | Cc1ccc(S(=O)(=O)/C=C/C#N)cc1 | – | – | – | – | inhibition [6]: Active; inhibition [7]: Active
5.79 | COc1c2c(cc(/C=C(\C)[N+](=O)[O-])c1-c1ccccc1/C=C(\C)[N+](=O)[O-])OCO2 | 12.3 | 5.02 | 13.1 | 4.02 | –
6.28 | COc1cc2cc3c(=O)[nH]c(=O)c-3cc3cc4c(cc3c2c(OC)c1OC)OCO4 | 1.45 | 1.43 | 1.47 | 1.38 | inhibition [8]: Dose-dependent effect; inhibition [9]: Active; inhibition [10]: Dose-dependent effect; inhibition [11]: Active; inhibition [12]: Dose-dependent effect
5.99 | COc1cc2cc3c(=O)[nH]c(=O)c-3cc3ccccc3c2c(OC)c1OC | 2.07 | 2.34 | 2.67 | 2.31 | –
5.75 | COc1cc(/C=C/[N+](=O)[O-])c(-c2ccccc2/C=C/[N+](=O)[O-])c(OC)c1OC | 4.6 | 2.09 | 2.58 | 3.07 | –
5.38 | COc1cc(C=C(C#N)C#N)c(-c2c(C=C(C#N)C#N)cc(OC)c(OC)c2OC)cc1OC | 15.9 | 10.1 | 23.2 | 18 | –
5.67 | COc1cc(/C=C(\C)[N+](=O)[O-])c(-c2c(/C=C(\C)[N+](=O)[O-])cc(OC)c(OC)c2OC)cc1OC | 7.22 | 6.75 | 13.5 | 5.23 | –
6.28 | COc1cc2cc3c(=O)[nH]c(=O)c-3cc3cc(OC)c(OC)c(OC)c3c2cc1OC | 10.8 | 11.3 | 10.1 | 10.1 | –
6.12 | COc1cc(/C=C(/C)[N+](=O)[O-])c(-c2ccccc2/C=C(/C)[N+](=O)[O-])c(OC)c1OC | – | – | – | – | –
